Data published in ChEMBL document CHEMBL2086264.
Values after ≈ are worked out from the molar mass of the structure shown. Active and inactive are the calls of the source. The rule behind the calls is not given here.

Legend:
Enterococcus faecalis = assay: Antibacterial activity against Enterococcus faecalis ATCC 33186 after overnight incubation by microbroth dilution assay; type: functional
In short: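 CLSI microbroth dilution in Mueller-Hinton broth; compounds dissolved in DMSO, twofold serial dilutions giving final 200–0.0125 µg/mL. Inoculum from single colony grown at 37°C to mid-log (OD600 0.5), diluted to final OD600 0.0005 (~10^5 CFU/mL). Incubated overnight at 37°C; MIC = lowest concentration inhibiting 90% of visible growth.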

Bacillus anthracis [1] = assay: Inhibition of RNA synthesis in Bacillus anthracis sterne assessed as Inhibition of [3H]uracil incorporation into RNA incubated for 15 mins prior to [3H]uracil addition measured after 30 mins by scintillation counting; type: functional, organism-based
Bacillus anthracis [2] = assay: Inhibition of DNA synthesis in Bacillus anthracis sterne assessed as Inhibition of [3H]thymidine incorporation into DNA incubated for 15 mins prior to [3H]thymidine addition measured after 30 mins by scintillation counting; type: functional, organism-based
Bacillus subtilis = assay: Antibacterial activity against Bacillus subtilis ATCC 23857 after overnight incubation by microbroth dilution assay; type: functional
In short: (§1)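 CLSI M7A7 microbroth dilution in Mueller-Hinton broth; S. pneumoniae broth given 5% lysed horse blood. DMSO stocks of 10 mg/mL; twofold dilutions to final 200–0.0125 µg/mL. Mid-log inoculum (OD600 0.5) diluted to final OD600 0.0005 (~10^5 CFU/mL). Overnight at 37°C; MIC is the lowest concentration inhibiting 90% of visible growth.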

Bacillus anthracis [3] = assay: Inhibition of protein synthesis in Bacillus anthracis sterne assessed as Inhibition of [3H]amino acid incorporation into protein incubated for 15 mins prior to [3H]amino acid addition measured after 30 mins by scintillation counting; type: functional, organism-based
[4] = Inhibition of Staphylococcus aureus PlsY expressed in Escherichia coli FB23281 using [U-14C]glycerol-PO4 as substrate after 20 mins by scintillation counting
In short: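 Membranes from E. coli FB23281 (ΔplsY) expressing S. aureus PlsY (SA1187), 4 µg per reaction. pH 7.4 buffer of 100 mM Tris–HCl, 150 mM NaCl, 1 mg/mL BSA and 5 mM Na3VO4, with 100 µM [U-14C]glycerol-PO4. Started with 16:0-PO4 (final 100 µM), 20 min at 37°C. Spotted on filter discs, washed in graded ice-cold TCA, scintillation counted.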

Bacillus anthracis [5] = assay: Antibacterial activity against Bacillus anthracis after overnight incubation by microbroth dilution assay; type: functional
Streptococcus pneumoniae = assay: Antibacterial activity against Streptococcus pneumoniae R6 after overnight incubation by microbroth dilution assay; type: functional; in short: as §1
Staphylococcus aureus = assay: Antibacterial activity against Staphylococcus aureus ATCC 29213 after overnight incubation by microbroth dilution assay; type: functional; in short: as §1

Row | Structure (SMILES) | MIC90 (Enterococcus faecalis) [µg/mL] | inhibition (Bacillus anthracis [1]) | inhibition (Bacillus anthracis [2]) | MIC90 (Bacillus subtilis) [µg/mL] | inhibition (Bacillus anthracis [3]) | IC50 [4] [µM] | MIC90 (Bacillus anthracis [5]) [µg/mL] | MIC90 (Streptococcus pneumoniae) [µg/mL] | MIC90 (Staphylococcus aureus) [µg/mL]
1 | CCCCCCCCCCCCCCCC(=O)NS(=O)(=O)Oc1ccc(CC(=O)OC)cc1 | > 200 | Active | Active | > 200 | Active | 11 | 3.13 (≈ 6.47 µM) | 0.78 (≈ 1.61 µM) | 25 (≈ 51.7 µM)
2 | CCCCCCCCCCCCCCCC(=O)NS(=O)(=O)OC1CCCCC1 [CYCLOHEXYL PALMITOYLSULFAMATE] | > 200 | Active | Active | > 200 | Active | 5 | 6.25 (≈ 15 µM) | 100 (≈ 239 µM) | > 200
3 | CCCCCCCCCCCCCCCC(=O)NS(=O)(=O)OC1CCN(C(=O)OC(C)(C)C)CC1 | > 200 | Active | Active | > 200 | Active | 15 | 3.13 (≈ 6.03 µM) | > 200 | > 200
4 | CCCCCCCCCCCCCCCC(=O)NS(=O)(=O)Oc1ccc(Cl)c(Cl)c1 | 100 (≈ 208 µM) | Active | Active | 100 (≈ 208 µM) | Active | 9 | 12.5 (≈ 26 µM) | > 200 | > 200
5 | CCCCCCCCCCCCCCCC(=O)NS(=O)(=O)Oc1ccc(-c2ccc([N+](=O)[O-])cc2)cc1 | > 200 | Active | Active | > 200 | Active | 11 | 1.56 (≈ 2.93 µM) | 0.78 (≈ 1.46 µM) | 100 (≈ 188 µM)
6 | CCCCCCCCCCCCCCCC(=O)NS(=O)(=O)OC [METHYL PALMITOYLSULFAMATE] | > 200 | Active | Active | > 200 | Active | 80 | > 100 | > 200 | > 200
7 | CCCCCCCCCCCCCCCC(=O)NS(=O)(=O)Oc1ccc(CCNC(=O)OC(C)(C)C)cc1 | > 200 | Active | Active | > 200 | Active | 22 | 1.56 (≈ 2.81 µM) | 3.13 (≈ 5.64 µM) | > 200
8 | O=C(CCCCCc1ccccc1)NS(=O)(=O)Oc1ccccc1 | 50 (≈ 144 µM) | Active | Active | > 200 | Active | 100 | 100 (≈ 288 µM) | 50 (≈ 144 µM) | 100 (≈ 288 µM)
9 | CCCCCCCCCCCCCCCC(=O)NS(=O)(=O)Oc1ccc(OC)cc1 | 3.12 (≈ 7.06 µM) | Active | Active | 3.12 (≈ 7.06 µM) | Active | 8 | 3.13 (≈ 7.09 µM) | 12.5 (≈ 28.3 µM) | 12.5 (≈ 28.3 µM)
10 | CCCCCCCCCCCCCCCC(=O)NS(=O)(=O)Oc1ccc(C)cc1 | 200 (≈ 470 µM) | Active | Active | 200 (≈ 470 µM) | Active | 12 | 6.25 (≈ 14.7 µM) | > 200 | > 200
11 | CCCCCCCCCCCCCCCC(=O)NS(=O)(=O)OC1CCNCC1 | > 200 | Active | Active | > 200 | Active | > 100 | > 100 | > 200 | > 200
12 | O=C(/C=C/c1ccc(-c2ccccc2)cc1)NS(=O)(=O)Oc1ccccc1 | 50 (≈ 132 µM) | Active | Active | > 200 | Active | > 100 | 100 (≈ 264 µM) | 100 (≈ 264 µM) | 25 (≈ 65.9 µM)
13 | CCCCCCCCCCCCCCCC(=O)NS(=O)(=O)Oc1ccc2c(c1)OCO2 | > 200 | Active | Active | > 200 | Active | 12 | > 100 | 3.13 (≈ 6.87 µM) | 100 (≈ 219 µM)
14 | CCCCCCCCCCCCCC(=O)NS(=O)(=O)Oc1ccc(OC)cc1 | 6.25 (≈ 15.1 µM) | Active | Active | > 200 | Active | 6 | 0.78 (≈ 1.89 µM) | > 200 | > 200
